# Laboratory results from ChEMBL document CHEMBL2380239, “Novel ROS-activated agents utilize a tethered amine to selectively target acute myeloid leukemia” (Bioorg Med Chem Lett, 2013).
# What was measured:
# HeLa = assay: Cytotoxicity against human HeLa cells after 48 hrs by MTT assay; assay type: functional, cell-based
# NCI-H23 = assay: Growth inhibition of human NCI-H23 cells after 48 hrs by sulforhodamine B assay; assay type: functional; conditions: NCI-H23, 48 h
# Summary of the method: (§1)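 Run in the National Cancer Institute 60-cell-line panel screen. Viability was read by sulforhodamine B staining of total protein content, so it reflects cell number rather than metabolic activity. Values are reported as GI50.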
# IGROV-1 = assay: Growth inhibition of human IGROV1 cells after 48 hrs by sulforhodamine B assay; assay type: functional; conditions: IGROV-1, 48 h; summary of the method: as §1
# Hs-578T = assay: Growth inhibition of human Hs578T cells after 48 hrs by sulforhodamine B assay; assay type: functional; summary of the method: as §1
# DU-145 = assay: Growth inhibition of human DU145 cells after 48 hrs by sulforhodamine B assay; assay type: functional; conditions: DU-145, 48 h; summary of the method: as §1
# MDA-MB-468 = assay: Growth inhibition of human MDA-MB-468 cells after 48 hrs by sulforhodamine B assay; assay type: functional; conditions: MDA-MB-468, 48 h; summary of the method: as §1
# NCI-H322M = assay: Growth inhibition of human NCI-H322M cells after 48 hrs by sulforhodamine B assay; assay type: functional; summary of the method: as §1
# SW-620 = assay: Growth inhibition of human SW620 cells after 48 hrs by sulforhodamine B assay; assay type: functional; conditions: SW-620, 48 h
# Summary of the method: (§2)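 Run within the National Cancer Institute 60-cell-line panel. Viability was read by sulforhodamine B staining of total cellular protein, as a measure of cell number rather than metabolic activity. GI50 values were taken from the panel data.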
# OVCAR-5 = assay: Growth inhibition of human OVCAR5 cells after 48 hrs by sulforhodamine B assay; assay type: functional; conditions: OVCAR-5, 48 h; summary of the method: as §1
# 786-0 = assay: Growth inhibition of human 786-0 cells after 48 hrs by sulforhodamine B assay; assay type: functional; conditions: 786-0, 48 h; summary of the method: as §1
# SNB-19 = assay: Growth inhibition of human SNB19 cells after 48 hrs by sulforhodamine B assay; assay type: functional; conditions: SNB-19, 48 h; summary of the method: as §2
# A498 = assay: Growth inhibition of human A498 cells after 48 hrs by sulforhodamine B assay; assay type: functional; conditions: A498, 48 h; summary of the method: as §1
# MDA-MB-231 = assay: Growth inhibition of human MDA-MB-231 cells after 48 hrs by sulforhodamine B assay; assay type: functional; conditions: MDA-MB-231, 48 h; summary of the method: as §1
# OVCAR-3 = assay: Growth inhibition of human OVCAR3 cells after 48 hrs by sulforhodamine B assay; assay type: functional; conditions: OVCAR-3, 48 h; summary of the method: as §1
# UACC-257 = assay: Growth inhibition of human UACC257 cells after 48 hrs by sulforhodamine B assay; assay type: functional; conditions: UACC-257, 48 h; summary of the method: as §2
# SK-MEL-5 = assay: Growth inhibition of human SK-MEL-5 cells after 48 hrs by sulforhodamine B assay; assay type: functional; conditions: SK-MEL-5, 48 h; summary of the method: as §1
# U-251 = assay: Growth inhibition of human U251 cells after 48 hrs by sulforhodamine B assay; assay type: functional; conditions: U-251, 48 h; summary of the method: as §2
# [1] = Therapeutic index, ratio of IC50 for human CD34-positive blood stem/progenitor cells to IC50 for human MA9.3 cells; conditions: CD34-positive blood stem/progenitor cells versus MA9.3 cells, read-out: Ratio IC50
# Summary of the method: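 Cytotoxicity was measured in parallel on non-cancerous human CD34+ blood stem/progenitor cells (UCB) and on the MA9.3 AML line, which was made by introducing the MLL-AF9 oncogene into human CD34+ cells. The index is IC50 in CD34+ cells divided by IC50 in MA9.3, reported as mean ± error.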
# SF-539 = assay: Growth inhibition of human SF539 cells after 48 hrs by sulforhodamine B assay; assay type: functional; conditions: SF-539, 48 h; summary of the method: as §1
# [2] = Cytotoxicity against human CD34-positive blood stem/progenitor cells after 48 hrs by MTT assay; assay type: cell-based
# Summary of the method: (§3)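 Non-transformed human CD34+ blood stem/progenitor cells from umbilical cord blood were run alongside MA9.3, an AML line made by introducing the MLL-AF9 oncogene into human CD34+ cells. IC50 was determined on each cell type. Therapeutic index is the ratio between the MA9.3 and CD34+ IC50 values.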
# A549 = assay: Growth inhibition of human A549/ATCC cells after 48 hrs by sulforhodamine B assay; assay type: functional; conditions: A549, 48 h; summary of the method: as §1
# OVCAR-8 = assay: Growth inhibition of human OVCAR8 cells after 48 hrs by sulforhodamine B assay; assay type: functional; conditions: OVCAR-8, 48 h; summary of the method: as §1
# SF-268 = assay: Growth inhibition of human SF268 cells after 48 hrs by sulforhodamine B assay; assay type: functional; conditions: SF-268, 48 h; summary of the method: as §1
# HCT-116 = assay: Growth inhibition of human HCT116 cells after 48 hrs by sulforhodamine B assay; assay type: functional; conditions: HCT-116, 48 h; summary of the method: as §1
# RPMI-8226 = assay: Growth inhibition of human RPMI8226 cells after 48 hrs by sulforhodamine B assay; assay type: functional; conditions: RPMI-8226, 48 h; summary of the method: as §1
# PC-3 = assay: Growth inhibition of human PC3 cells after 48 hrs by sulforhodamine B assay; assay type: functional; conditions: PC-3, 48 h; summary of the method: as §1
# SNB-75 = assay: Growth inhibition of human SNB75 cells after 48 hrs by sulforhodamine B assay; assay type: functional; conditions: SNB-75, 48 h; summary of the method: as §2
# SK-MEL-2 = assay: Growth inhibition of human SK-MEL-2 cells after 48 hrs by sulforhodamine B assay; assay type: functional; conditions: SK-MEL-2, 48 h; summary of the method: as §1
# OVCAR-4 = assay: Growth inhibition of human OVCAR4 cells after 48 hrs by sulforhodamine B assay; assay type: functional; conditions: OVCAR-4, 48 h; summary of the method: as §1
# [3] = Growth inhibition of human HCC2998 cells after 48 hrs by sulforhodamine B assay; assay type: functional; conditions: HCC 2998, 48 h; summary of the method: as §1
# ACHN = assay: Growth inhibition of human ACHN cells after 48 hrs by sulforhodamine B assay; assay type: functional; summary of the method: as §1
# UO-31 = assay: Growth inhibition of human UO31 cells after 48 hrs by sulforhodamine B assay; assay type: functional; conditions: UO-31, 48 h; summary of the method: as §2
# T47D = assay: Growth inhibition of human T47D cells after 48 hrs by sulforhodamine B assay; assay type: functional; summary of the method: as §2
# BT-549 = assay: Growth inhibition of human BT549 cells after 48 hrs by sulforhodamine B assay; assay type: functional; conditions: BT-549, 48 h; summary of the method: as §1
# RXF 393 = assay: Growth inhibition of human RXF393 cells after 48 hrs by sulforhodamine B assay; assay type: functional; conditions: RXF 393, 48 h; summary of the method: as §1
# KM12 = assay: Growth inhibition of human KM12 cells after 48 hrs by sulforhodamine B assay; assay type: functional; conditions: KM12, 48 h; summary of the method: as §1
# CAKI-1 = assay: Growth inhibition of human CAKI-1 cells after 48 hrs by sulforhodamine B assay; assay type: functional; conditions: CAKI-1, 48 h; summary of the method: as §1
# SK-MEL-28 = assay: Growth inhibition of human SK-MEL-28 cells after 48 hrs by sulforhodamine B assay; assay type: functional; conditions: SK-MEL-28, 48 h; summary of the method: as §1
# MOLT-4 = assay: Growth inhibition of human MOLT4 cells after 48 hrs by sulforhodamine B assay; assay type: functional; conditions: MOLT-4, 48 h; summary of the method: as §1
# HT-29 = assay: Growth inhibition of human HT-29 cells after 48 hrs by sulforhodamine B assay; assay type: functional; conditions: HT-29, 48 h; summary of the method: as §1
# NCI-H226 = assay: Growth inhibition of human NCI-H226 cells after 48 hrs by sulforhodamine B assay; assay type: functional; conditions: NCI-H226, 48 h; summary of the method: as §1
# MCF7 = assay: Growth inhibition of human MCF7 cells after 48 hrs by sulforhodamine B assay; assay type: functional; conditions: MCF7, 48 h; summary of the method: as §1
# MDA-MB-435 = assay: Growth inhibition of human MDA-MB-435 cells after 48 hrs by sulforhodamine B assay; assay type: functional; conditions: MDA-MB-435, 48 h; summary of the method: as §1
# SK-OV-3 = assay: Growth inhibition of human SKOV3 cells after 48 hrs by sulforhodamine B assay; assay type: functional; conditions: SK-OV-3, 48 h; summary of the method: as §1
# HCT-15 = assay: Growth inhibition of human HCT15 cells after 48 hrs by sulforhodamine B assay; assay type: functional; conditions: HCT-15, 48 h; summary of the method: as §1
# COLO 205 = assay: Growth inhibition of human COLO205 cells after 48 hrs by sulforhodamine B assay; assay type: functional; conditions: COLO 205, 48 h; summary of the method: as §1
# TK-10 = assay: Growth inhibition of human TK10 cells after 48 hrs by sulforhodamine B assay; assay type: functional; conditions: TK-10, 48 h; summary of the method: as §2
# [4] = Growth inhibition of human NCI-ADR-RES cells after 48 hrs by sulforhodamine B assay; assay type: functional; summary of the method: as §1
# SR = assay: Growth inhibition of human SR cells after 48 hrs by sulforhodamine B assay; assay type: functional; summary of the method: as §2
# [5] = Cytotoxicity against human MA9.3 cells after 48 hrs by MTT assay; assay type: functional, cell-based; summary of the method: as §3
# SN12C = assay: Growth inhibition of human SN12C cells after 48 hrs by sulforhodamine B assay; assay type: functional; summary of the method: as §2
# M14 = assay: Growth inhibition of human M14 cells after 48 hrs by sulforhodamine B assay; assay type: functional; conditions: M14, 48 h; summary of the method: as §1
# NCI-H522 = assay: Growth inhibition of human NCI-H522 cells after 48 hrs by sulforhodamine B assay; assay type: functional; conditions: NCI-H522, 48 h; summary of the method: as §1
# LOX IMVI = assay: Growth inhibition of human LOXIMVI cells after 48 hrs by sulforhodamine B assay; assay type: functional; summary of the method: as §1
# HOP-62 = assay: Growth inhibition of human HOP62 cells after 48 hrs by sulforhodamine B assay; assay type: functional; conditions: HOP-62, 48 h; summary of the method: as §1
# HL-60(TB) = assay: Growth inhibition of human HL-60(TB) cells after 48 hrs by sulforhodamine B assay; assay type: functional; conditions: HL-60, 48 h
# Summary of the method: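 Tested through the National Cancer Institute's NCI-60 cell line panel screen. Viability was read by sulforhodamine B staining, which measures total cellular protein and so reflects cell number rather than metabolic activity. The value is reported as GI50.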
# UACC-62 = assay: Growth inhibition of human UACC62 cells after 48 hrs by sulforhodamine B assay; assay type: functional; conditions: UACC-62, 48 h; summary of the method: as §2
# CCRF-CEM = assay: Growth inhibition of human CCRF-CEM cells after 48 hrs by sulforhodamine B assay; assay type: functional; summary of the method: as §1
# HOP-92 = assay: Growth inhibition of human HOP92 cells after 48 hrs by sulforhodamine B assay; assay type: functional; conditions: HOP-92, 48 h; summary of the method: as §1
smiles,measurement,setting,value
CCN(CCCOc1ccc(O)cc1)c1ccccc1,IC50,HeLa,14 µM
CN(CCCOc1ccc(O)cc1)c1ccccc1,GI50,NCI-H23,3 µM
same,GI50,IGROV-1,4.1 µM
same,GI50,Hs-578T,3.1 µM
same,GI50,DU-145,2.8 µM
same,GI50,MDA-MB-468,3.3 µM
same,GI50,NCI-H322M,12.6 µM
same,GI50,SW-620,1.3 µM
same,GI50,OVCAR-5,7.8 µM
same,GI50,786-0,1.9 µM
same,GI50,SNB-19,7.9 µM
same,GI50,A498,2.6 µM
same,GI50,MDA-MB-231,6.9 µM
same,GI50,OVCAR-3,4 µM
same,GI50,UACC-257,8.1 µM
same,GI50,SK-MEL-5,2.1 µM
same,GI50,U-251,1.7 µM
same,selectivity ratio,[1],7.7
same,IC50,HeLa,9 µM
same,GI50,SF-539,0.6 µM
same,IC50,[2],5.4 µM
same,GI50,A549,2.2 µM
same,GI50,OVCAR-8,1.5 µM
same,GI50,SF-268,2.2 µM
same,GI50,HCT-116,3.5 µM
same,GI50,RPMI-8226,1.2 µM
same,GI50,PC-3,2.1 µM
same,GI50,SNB-75,3 µM
same,GI50,SK-MEL-2,10.5 µM
same,GI50,OVCAR-4,11.7 µM
same,GI50,[3],11.2 µM
same,GI50,ACHN,0.3 µM
same,GI50,UO-31,0.4 µM
same,GI50,T47D,4.6 µM
same,GI50,BT-549,1.7 µM
same,GI50,RXF 393,2.1 µM
same,GI50,KM12,4.3 µM
same,GI50,CAKI-1,0.3 µM
same,GI50,SK-MEL-28,12.3 µM
same,GI50,MOLT-4,2 µM
same,GI50,HT-29,5.6 µM
same,GI50,NCI-H226,10.5 µM
same,GI50,MCF7,2.6 µM
same,GI50,MDA-MB-435,6.6 µM
same,GI50,SK-OV-3,11.5 µM
same,GI50,HCT-15,3.5 µM
same,GI50,COLO 205,13.8 µM
same,GI50,TK-10,8.3 µM
same,GI50,[4],1.5 µM
same,GI50,SR,2.5 µM
same,IC50,[5],0.7 µM
same,GI50,SN12C,3.1 µM
same,GI50,M14,1.7 µM
same,GI50,NCI-H522,2.8 µM
same,GI50,LOX IMVI,2.8 µM
same,GI50,HOP-62,10.5 µM
same,GI50,HL-60(TB),0.9 µM
same,GI50,UACC-62,2.1 µM
same,GI50,CCRF-CEM,0.3 µM
same,GI50,HOP-92,0.5 µM
